# A selection: hits, their analogues and other compounds. The true share with any hit is near 2.5%.
# Env fusion inh: HIV envelope-mediated fusion inhibition; 360,000 tested, 1.1% active; inhibition, % at 12.3 µM; HeLa-JRFL Env/CEM21 cell fusion, luciferase;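 active = mean replicate inhibition score of at least 50 and every replicate individually at or above 50; inconclusive = only one of the two criteria met; inactive = mean below 50 and not all replicates reaching 50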;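 note: 0% = plate neutral controls and 100% = maraviroc near 300 nM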
# FN deposition inh: fibronectin deposition inhibition | AH1F fibroblasts, Alexa488-fibronectin deposition fluorescence, overnight | inhibition, % at 12.6 µM | 350,000 tested, 0.086% active;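 active = mean inhibition across replicates of 30% or more, regardless of how many single replicates reach that level; inconclusive = mean under 30% yet at least half of replicates reach 30%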;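 note: positive control wells lacked labelled fibronectin entirely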
#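 Material: AH1F fibroblasts assembling fluorescent fibronectin matrix; amount: 10000 AH1F cells/well; medium: DMEM, 2% serum; reagent: Alexa488-fibronectin, 24 nM final in well; dosing: single compound dose, delivered by pin transfer; incubation: 1 h adhesion, overnight exposure; detection: fluorescence after three HBSS washes, excitation 485 nm, emission 525 nm; measure: fibronectin deposition inhibition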
# N-glyco inh: blocks N-linked glycosylation in D54 reporter cells | D54 ERlucT glycosylation luciferase reporter, 24 h; percent of 100 nM tunicamycin response | 360,000 tested, 0.23% active | reporter increase, % at 12.5 µM | AID 588692;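 active = mean luciferase reporter signal, scaled so untreated is 0 and the glycosylation-blocking control 100, at or above a set limit in every replicate; inconclusive = mean reaches the limit but not every replicate does; inactive = mean below the limit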;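 note: luciferase carries N-glycosylation sites so blocking glycosylation raises the light; 0% = median of neutral control wells and 100% = median of 100 nM tunicamycin wells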
# AF4-AF9 inh: inhibitors of human MLL-AF4/AF9 interaction; AlphaScreen, biotin-AF4 peptide binding to FLAG-AF9; inhibition, % at 10 µM; 350,000 tested, 0.47% active; AID 651704;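 active = every replicate reaching a set inhibition limit, whatever the replicate mean, cut at about 25% in these data; inconclusive = mean inhibition reaches that limit but some replicates miss it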;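 note: 0% = plate neutral control median and 100% = total signal loss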
# Target sequence (P42568 whole entry, looked up): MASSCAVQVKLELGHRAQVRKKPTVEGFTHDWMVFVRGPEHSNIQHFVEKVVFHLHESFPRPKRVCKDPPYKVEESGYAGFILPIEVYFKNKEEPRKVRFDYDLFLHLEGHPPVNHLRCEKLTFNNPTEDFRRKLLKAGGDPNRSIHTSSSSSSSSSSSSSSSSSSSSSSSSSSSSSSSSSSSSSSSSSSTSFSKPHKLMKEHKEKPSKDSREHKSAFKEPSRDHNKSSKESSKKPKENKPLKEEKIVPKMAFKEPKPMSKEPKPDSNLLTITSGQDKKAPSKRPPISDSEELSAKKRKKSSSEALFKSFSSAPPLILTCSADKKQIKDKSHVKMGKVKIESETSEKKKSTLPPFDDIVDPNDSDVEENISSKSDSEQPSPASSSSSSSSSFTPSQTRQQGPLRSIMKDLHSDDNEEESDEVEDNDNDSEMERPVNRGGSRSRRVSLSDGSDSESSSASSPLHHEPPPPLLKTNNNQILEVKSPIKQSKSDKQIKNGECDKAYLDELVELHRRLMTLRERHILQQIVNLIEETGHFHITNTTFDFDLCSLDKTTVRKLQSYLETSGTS
# PAX8 reporter: lowers PAX8-driven luciferase in RMG-I cells | RMG-I TPO-luciferase reporter, SteadyGlo, 24 h | 360,000 tested, 1.2% active | inhibition, % at 12.6 µM | AID 652154;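 active = mean replicate inhibition at least 60% with every replicate also reaching 60%; inconclusive = only one of the two criteria is met; inactive = mean below 60% and not all replicates reaching 60%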;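 note: luciferase light reporting Pax8 driven TPO promoter activity; plate controls were median of neutral control wells for no effect and mitoxantrone controls for full effect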
# EWS-Fli block: inhibitors of EWS/Fli oncoprotein transcriptional activity. inhibition, % at 12.6 µM. AID 651661. 350,000 tested, 0.67% active. A673 NR0B1-luciferase reporter, viability-normalised;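 active = mean inhibition of at least 50% after viability correction, with every replicate also passing that limit; inconclusive = mean reaches 50% but only one of two replicates passes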;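 note: firefly luciferase signal divided by Alamar Blue viability fluorescence both relative to DMSO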
# An asterisk follows results filed as active; ? = inconclusive; nt = not tested or not shown; [ ] = dose if it differs, or a comment.
SMILES,Env fusion inh,FN deposition inh,N-glyco inh,AF4-AF9 inh,PAX8 reporter,EWS-Fli block
CN(CC(=O)Nc1ccc(OC(F)(F)F)cc1)C(=O)Cc1cccs1,61.9*,0.7,3.2,4.1,-6.3,-2.1
COc1ccc(S(=O)(=O)Nc2ccc3c(c2)CC(=O)N([C@H](C)CO)C[C@H](C)[C@@H](CN(C)Cc2ccc(C(F)(F)F)cc2)O3)cc1,43.8[16.7 µM],nt,nt,0.8,112.9*,19.2
NCC[C@H]1CC[C@@H](NC(=O)CCN2CCCCC2)[C@H](CO)O1,-4.8[16.7 µM],-5.0,nt,59.3*,-7.6,-5.5
C[C@@H]1CN([C@@H](C)CO)C(=O)c2cc(-c3ccccc3F)cnc2O[C@@H]1CN(C)Cc1ccccc1,5.5[16.7 µM],-5.8,nt,-2.7,nt,-4.9
C[C@@H]1CN([C@H](C)CO)C(=O)Cc2cc(NC(=O)Nc3cccc4ccccc34)ccc2O[C@@H]1CN(C)S(=O)(=O)c1cccs1,?,nt,nt,nt,14.5,3.2
Cc1ccc2cccc(NS(=O)(=O)c3ccccc3)c2n1,-28.7,18.8,nt,-6.9,96.2*,-32.0
COc1ccc(CNC(=O)CC2C(=O)NCCN2C2Cc3ccccc3C2)cc1 (stereo not given),61.3*,-11.0,2.2,1.6,18.2,nt
CC(=O)N/C(=C\c1ccccc1)C(=O)OCC(=O)NC(C)C12CC3CC(CC(C3)C1)C2 (stereo not given),106.3*,2.4,-5.7,nt,-2.1,nt
Fc1ccc2cnc(CCO[C@H]3CCCCO3)cc2c1,-12.8,15.5,-17.4,49.3*,-45.7,46.0
CCC(=O)N[C@@H]1C=C[C@H](CC(=O)NCc2ccccc2OC)O[C@H]1CO,6.6[16.7 µM],nt,nt,-1.6,-2.5,6.4
C[C@@H]1CN([C@H](C)CO)C(=O)c2cc(NC(=O)Nc3ccc4c(c3)OCO4)ccc2O[C@H]1CN(C)C(=O)Nc1ccc(C(F)(F)F)cc1,5.8[16.7 µM],8.0,nt,5.2,65.4*,-42.2
O=C(CCn1cnc(-c2ccccc2)c1-c1ccccc1)N/N=C/c1ccc(O)cc1,27.8,8.3,6.4,11.8,13.2,-4.9
Cc1cccc(NC(=O)CC23CC4CC(C2)CC(n2nnc(C)n2)(C4)C3)c1,nt,1.3,0.0,-1.3,110.7*,-9.7
C[C@@H]1CCCCO[C@H](CN(C)C(=O)Nc2ccc(F)cc2)[C@@H](C)CN([C@@H](C)CO)C(=O)c2cc(NS(=O)(=O)c3ccc(Cl)cc3)ccc2O1,-105.5[16.7 µM],-6.1,nt,-2.4,83.0*,7.2
CC(C)(C)NCC(O)CON=C1c2ccccc2-c2ccccc21 (stereo not given),-28.3,9.9,35.3*,14.3,-2.5,12.8
CN(C)CC(=O)Nc1ccc2c(c1)[C@@H]1C[C@@H](CC(=O)NCc3ccccc3)O[C@H](CO)[C@@H]1O2,-2.8[16.7 µM],-1.7,nt,-0.5,-9.1,4.2
CO[C@@H]1CN(C)C(=O)c2ccc(NC(=O)Nc3ccccc3)cc2OC[C@H](C)N(CC2CC2)C[C@@H]1C,-1.3[16.7 µM],-17.6,nt,5.6,nt,-4.6
COc1cccc(/C=C2/Sc3ccc(C(=O)NCCN4CCCC4)cc3NC2=O)c1,11.3,19.7,-11.3,37.5*,21.8,16.7
CN1C(=O)c2cc(NC(=O)c3cccc(Cl)c3)ccc2OC[C@H]2O[C@H](CC(=O)NC3CCCCC3)CC[C@@H]21,27.6[16.7 µM],-2.3,nt,nt,69.9*,0.4
O=C(c1ccc(C(F)(F)F)cc1)N1CCC(=O)N(C(COCc2ccc(Cl)cc2)Cc2ccccc2)CC1 (stereo not given),28.4,11.4,-1.2,-13.5,-7.1,4.3
COc1ccccc1N1CCN(CCCCOc2c(OC)cccc2OC)CC1,3.5,1.9,-1.8,2.1,22.7,2.5
Cc1ccc([C@H]2C[C@H](O)[C@@H](n3cc(-c4ccc(F)cc4)nn3)CN2Cc2cccs2)cc1,2.8,8.4,-0.2,2.1,57.2,53.3*
COc1ccc(S(=O)(=O)N(C)C[C@H]2OCCCC[C@@H](C)Oc3ccc(N(C)C)cc3C(=O)N([C@@H](C)CO)C[C@H]2C)cc1,-12.2[16.7 µM],nt,nt,11.5,25.3,-0.8
C[C@H]1CN([C@@H](C)CO)C(=O)c2cc(-c3ccccc3F)cnc2O[C@@H]1CN(C)Cc1ccccc1,1.8[16.7 µM],7.3,nt,0.3,nt,-9.8
CCOc1ccc(Nc2cc(C)nc(-n3nc(C)cc3C)n2)cc1,-206.9,0.7,9.6,nt,67.9*,nt
SMILES,Env fusion inh,FN deposition inh,N-glyco inh,AF4-AF9 inh,PAX8 reporter,EWS-Fli block
O=C(CNc1cccc2ccccc12)N/N=C/C(Br)=C/c1ccccc1,nt,nt,30.8*,nt,nt,nt
CC[n+]1c(/C=C2/C=C(C)CC(C)C2)sc2ccccc21 (stereo not given),7.7,-7.6,3.3,2.3,22.9,28.0
C[C@H](CO)N1C[C@H](C)[C@@H](CN(C)Cc2ccccc2F)Oc2ncc(/C=C/c3ccccc3)cc2C1=O,-13.0[16.7 µM],nt,nt,27.8*,6.4,10.0
C[C@H]1CN([C@@H](C)CO)C(=O)c2c(c3ccccc3n2C)-c2ccccc2CO[C@@H]1CN(C)C(=O)c1ccccc1,nt,-7.3,nt,-0.7,nt,-5.1
O=C1CC(c2ccccc2)Cc2nc(N3CCc4ccccc4C3)ncc21 (stereo not given),4.6,16.1,-0.9,nt,nt,nt
Cc1ccc(C(C(=O)NC2CCCCC2)N(C(=O)CCCC(=O)Nc2ccccn2)c2ccc3c(c2)OCCO3)cc1 (stereo not given),-16.9,-7.3,-2.5,nt,0.8,nt
C[C@@H]1CN([C@@H](C)CO)C(=O)c2cc(NC(=O)Nc3ccc(C(F)(F)F)cc3)ccc2O[C@@H](C)CCCCO[C@H]1CN(C)Cc1ccccc1,16.5[16.7 µM],9.8,nt,-0.2,66.3*,22.2
Cc1ccc(C(=O)NC(=C(Cl)Cl)S(=O)(=O)c2ccc(Cl)cc2)cc1,-10.4,16.1,53.9*,-4.2,-2.2,15.4
c1c[nH]c(CN2CCN(Cc3ncc[nH]3)CC2)n1,-9.5,0.6,-1.8,27.7*,-7.9,-8.8
C[C@@H]1CN([C@@H](C)CO)C(=O)c2cc(NC(=O)Cc3ccccc3)ccc2O[C@@H](C)CCCCO[C@@H]1CN(C)Cc1ccccc1,4.2[16.7 µM],-12.3,nt,5.4,13.1,7.9
CCN(C[C@H]1N[C@@](CC)(C(=O)OC)[C@H]2C(=O)N(Cc3ccccc3)C(=O)[C@@H]12)C(=O)Nc1ccc(Cl)cc1,86.0*,6.7,1.6,-2.3,-8.5,7.4
C[C@@H]1CCCCO[C@@H](CN(C)Cc2ccc(C(F)(F)F)cc2)[C@@H](C)CN([C@H](C)CO)C(=O)c2cc(NS(=O)(=O)c3ccc(Cl)cc3)ccc2O1,3.7[16.7 µM],-7.2,nt,-3.2,-15.9,-10.6
O=C(NC(=C(Cl)Cl)S(=O)(=O)c1ccc(Cl)cc1)c1ccccc1,-63.3,3.1,58.7*,7.1,30.8,20.3
O=S(=O)(Nc1cc(Sc2ncn[nH]2)c(O)c2ccccc12)c1ccccc1,17.7,20.9,13.8,0.5,110.6*,38.2
C[C@@H]1CN([C@@H](C)CO)C(=O)c2cccc(N(C)C)c2O[C@H]1CN(C)S(=O)(=O)c1ccccc1,nt,10.8,nt,-3.4,-10.5,-0.9
COc1ccccc1-c1cc(NC=O)c2ncc(-c3ccc(S(C)(=O)=O)cc3)n2c1,-132.4,6.2,21.5,-2.1,62.7*,26.3

# Compound activity as filed in PubChem BioAssay.
